The values below come from ChEMBL document CHEMBL1137574, “Synthesis and structure-activity relationship for a novel class of potent and selective carbamate-based inhibitors of hormone selective lipase with acute in vivo antilipolytic effects” (J Med Chem, 2007).

Activity calls are given as the source filed them. No cut-off for these calls is given here.

In series [1] the target is T1, Cytochrome P450 1A2 (Homo sapiens, UniProt P05177).
T1 sequence (P05177 whole entry): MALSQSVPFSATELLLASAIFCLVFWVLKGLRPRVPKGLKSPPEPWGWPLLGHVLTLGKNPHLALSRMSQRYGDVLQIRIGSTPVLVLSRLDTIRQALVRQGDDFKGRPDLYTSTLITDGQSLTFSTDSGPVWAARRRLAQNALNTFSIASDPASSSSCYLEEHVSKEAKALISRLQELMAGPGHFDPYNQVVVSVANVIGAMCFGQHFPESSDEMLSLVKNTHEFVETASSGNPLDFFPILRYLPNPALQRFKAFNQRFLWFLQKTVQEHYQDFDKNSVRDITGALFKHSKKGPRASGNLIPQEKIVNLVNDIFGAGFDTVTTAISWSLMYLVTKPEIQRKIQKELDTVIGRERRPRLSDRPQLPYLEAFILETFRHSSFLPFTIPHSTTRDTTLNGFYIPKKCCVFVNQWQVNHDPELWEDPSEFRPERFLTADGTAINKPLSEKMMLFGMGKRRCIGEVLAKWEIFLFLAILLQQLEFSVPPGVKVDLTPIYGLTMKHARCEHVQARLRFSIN
The series can be described thus: Inhibition of CYP1A2 in human liver microsome. In kind it is ADME. The conditions noted are these: microsomes. The method, boiled down: (§1)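 Pooled human liver microsomes (0.1 mg, ≥15 donors) incubated 10 min at 37 °C with 1 mM NADPH and test compound at 20 µM, in triplicate. Substrates at Km: CYP1A2, 14C-phenacetin 40 µM; CYP2D6, 14C-dextromethorphan 3 µM. Conversion read by charcoal extraction then scintillation counting of the supernatant.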
Background: Liver microsomes are vesicles of endoplasmic reticulum, rich in cytochrome P450 enzymes.

Series [2] concerns the target T2, Lipoprotein lipase (Bos taurus) (UniProt P11151).
T2 sequence (whole entry): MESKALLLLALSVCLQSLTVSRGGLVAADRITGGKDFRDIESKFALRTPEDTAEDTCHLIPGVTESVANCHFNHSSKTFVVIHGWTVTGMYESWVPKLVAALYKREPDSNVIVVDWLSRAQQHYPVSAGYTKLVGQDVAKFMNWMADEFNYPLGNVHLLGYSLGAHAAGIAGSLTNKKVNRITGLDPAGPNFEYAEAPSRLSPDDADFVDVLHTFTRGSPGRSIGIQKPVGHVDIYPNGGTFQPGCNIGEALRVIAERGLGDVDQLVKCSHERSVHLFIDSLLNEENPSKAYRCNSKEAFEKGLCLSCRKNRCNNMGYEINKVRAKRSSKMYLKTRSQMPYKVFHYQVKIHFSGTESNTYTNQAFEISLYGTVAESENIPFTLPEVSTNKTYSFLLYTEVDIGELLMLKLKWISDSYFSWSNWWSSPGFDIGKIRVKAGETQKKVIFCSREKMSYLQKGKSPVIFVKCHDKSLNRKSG
The series can be described thus: Inhibition of bovin lipoprotein lipase. In outline:
(§2)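 Lipase inhibition (pancreatic, bovine lipoprotein, human hepatic) used a fluorochrome (NBD)-labelled triacylglyceride substrate. Inhibitor at six concentrations, 5-fold dilutions from a maximum of 100 µM, each point the mean of two measurements. IC50 from sigmoidal variable-slope nonlinear regression.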

The target of series [3] is Cytochrome P450 2C9 (Homo sapiens, UniProt P11712). The series can be described thus: Inhibition of CYP2C9 in human liver microsome. It counts as ADME. Conditions: microsomes.
Series [4] has as its system Rattus norvegicus. Nature of the series: Reduction of glycerol in Sprague-Dawley rat at 10 mg/kg, po. It counts as ADME, organism-based. The conditions noted are these: in vivo. Also noted: dose 10 mg/kg, route oral; scale not given: the % may be the effect or the level left. The method, boiled down:
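Male Sprague-Dawley rats, 12 weeks old, fasted overnight; single 10 mg/kg p.o. dose (n = 4 per group; vehicle n = 8). Orbital plexus blood under isoflurane taken at baseline (0.5 h predose) and 1, 3 and 5 h postdose into EDTA tubes with 0.1% NaF. Plasma glycerol measured on an automated analyzer as the antilipolytic endpoint.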

Series [5] is filed under the species Homo sapiens. Nature of the series: Inhibition of acetylcholine lipase.
Series [6] addresses Cytochrome P450 2D6 (Homo sapiens, UniProt P10635). Nature of the series: Inhibition of CYP2D6 in human liver microsome. It counts as ADME. Conditions: microsomes. In outline: as §1
For series [7], the species on record is Homo sapiens. Nature of the series: Inhibition of butyrylcholine lipase.
The target in series [8] is T3, Hepatic triacylglycerol lipase (Homo sapiens) (UniProt P11150).
T3 sequence (whole entry): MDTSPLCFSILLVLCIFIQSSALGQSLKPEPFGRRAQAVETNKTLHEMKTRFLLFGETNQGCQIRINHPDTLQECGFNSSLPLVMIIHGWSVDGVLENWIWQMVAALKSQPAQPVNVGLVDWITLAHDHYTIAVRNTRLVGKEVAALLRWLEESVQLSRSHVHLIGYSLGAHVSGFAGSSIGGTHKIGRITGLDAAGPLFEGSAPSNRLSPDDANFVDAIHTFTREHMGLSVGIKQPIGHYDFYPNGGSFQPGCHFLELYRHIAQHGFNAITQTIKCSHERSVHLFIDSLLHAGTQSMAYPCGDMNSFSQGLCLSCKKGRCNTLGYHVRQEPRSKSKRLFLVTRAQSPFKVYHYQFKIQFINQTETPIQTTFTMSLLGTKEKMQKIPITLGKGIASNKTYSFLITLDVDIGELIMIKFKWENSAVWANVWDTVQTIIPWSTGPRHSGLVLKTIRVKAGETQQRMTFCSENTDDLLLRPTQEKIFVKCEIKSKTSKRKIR
Nature of the series: Inhibition of hepatic lipase. In outline:
as §2

Cytochrome P450 2C9, sequence (P11712 whole entry): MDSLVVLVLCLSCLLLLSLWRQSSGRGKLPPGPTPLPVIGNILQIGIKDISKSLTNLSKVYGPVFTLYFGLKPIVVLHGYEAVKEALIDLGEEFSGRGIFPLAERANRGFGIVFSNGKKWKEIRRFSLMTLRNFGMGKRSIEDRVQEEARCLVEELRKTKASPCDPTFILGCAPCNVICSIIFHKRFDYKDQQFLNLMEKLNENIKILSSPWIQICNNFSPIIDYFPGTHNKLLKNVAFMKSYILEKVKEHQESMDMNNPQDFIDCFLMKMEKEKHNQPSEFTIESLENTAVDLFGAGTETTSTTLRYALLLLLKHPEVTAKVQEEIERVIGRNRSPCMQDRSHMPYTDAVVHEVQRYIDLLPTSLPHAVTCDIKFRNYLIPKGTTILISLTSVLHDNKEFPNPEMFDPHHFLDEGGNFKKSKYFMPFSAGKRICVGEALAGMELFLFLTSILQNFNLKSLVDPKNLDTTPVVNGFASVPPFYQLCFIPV
Cytochrome P450 2D6, sequence (P10635 whole entry): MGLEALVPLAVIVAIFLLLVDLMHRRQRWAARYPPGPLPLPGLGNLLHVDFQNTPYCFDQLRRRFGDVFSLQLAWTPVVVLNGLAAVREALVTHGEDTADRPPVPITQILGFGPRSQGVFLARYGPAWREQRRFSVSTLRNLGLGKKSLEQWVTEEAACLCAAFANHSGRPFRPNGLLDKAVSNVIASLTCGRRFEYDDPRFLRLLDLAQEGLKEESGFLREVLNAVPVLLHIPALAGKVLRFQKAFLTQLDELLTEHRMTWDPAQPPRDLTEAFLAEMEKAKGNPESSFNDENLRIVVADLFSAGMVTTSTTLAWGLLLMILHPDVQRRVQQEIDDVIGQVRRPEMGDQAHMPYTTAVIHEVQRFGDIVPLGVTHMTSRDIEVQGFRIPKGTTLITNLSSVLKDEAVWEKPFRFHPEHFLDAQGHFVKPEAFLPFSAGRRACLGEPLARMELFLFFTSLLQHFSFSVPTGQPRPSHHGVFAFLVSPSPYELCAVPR

For the molecule `O=C(Oc1ccc(Oc2ccc(C(F)(F)F)cn2)cc1)N1CCC(O)CC1`, the Activity entry in series [1] is on record as “Not Active”; in series [3], “Not Active”; in series [4], 42%; in series [6], “Not Active”. Besides, the result in series [2], in series [5], in series [7] and in series [8] was inactive.

Turning to `O=C(Oc1ccc(Oc2ccc(C(F)(F)F)cn2)cc1)N1CCC(CO)CC1`, the Activity entry in series [1] is given as “Not Active”; in series [3], “Not Active”; in series [4], 59%; in series [6], “Not Active”. In addition, the result in series [2], in series [5], in series [7] and in series [8] was inactive.
